Measurements as given in ChEMBL document CHEMBL4052702 (Bioorg Med Chem Lett, 2017).

Legend:
Histone deacetylase 8 = biological target: T1, Histone deacetylase 8 (Homo sapiens, UniProt Q9BY41); assay: Inhibition of HDAC8 (unknown origin) by ELISA-based assay
T1 sequence (Q9BY41 whole entry): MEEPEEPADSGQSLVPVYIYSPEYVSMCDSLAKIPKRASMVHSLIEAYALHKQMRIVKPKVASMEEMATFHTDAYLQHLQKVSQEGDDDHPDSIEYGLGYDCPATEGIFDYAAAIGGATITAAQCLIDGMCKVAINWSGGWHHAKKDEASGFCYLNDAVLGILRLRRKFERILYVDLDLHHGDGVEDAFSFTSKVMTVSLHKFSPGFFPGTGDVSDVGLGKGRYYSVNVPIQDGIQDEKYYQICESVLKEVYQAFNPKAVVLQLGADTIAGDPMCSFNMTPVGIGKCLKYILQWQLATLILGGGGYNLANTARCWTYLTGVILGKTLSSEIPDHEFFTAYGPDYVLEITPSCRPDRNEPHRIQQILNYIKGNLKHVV

Histone deacetylase 1 [1] = biological target: T2, Histone deacetylase 1 (Homo sapiens, UniProt Q13547); assay: Inhibition of HDAC1 (unknown origin) assessed as remaining enzyme activity at 8 x 10^-6 M by ELISA-based assay
T2 sequence (Q13547 whole entry): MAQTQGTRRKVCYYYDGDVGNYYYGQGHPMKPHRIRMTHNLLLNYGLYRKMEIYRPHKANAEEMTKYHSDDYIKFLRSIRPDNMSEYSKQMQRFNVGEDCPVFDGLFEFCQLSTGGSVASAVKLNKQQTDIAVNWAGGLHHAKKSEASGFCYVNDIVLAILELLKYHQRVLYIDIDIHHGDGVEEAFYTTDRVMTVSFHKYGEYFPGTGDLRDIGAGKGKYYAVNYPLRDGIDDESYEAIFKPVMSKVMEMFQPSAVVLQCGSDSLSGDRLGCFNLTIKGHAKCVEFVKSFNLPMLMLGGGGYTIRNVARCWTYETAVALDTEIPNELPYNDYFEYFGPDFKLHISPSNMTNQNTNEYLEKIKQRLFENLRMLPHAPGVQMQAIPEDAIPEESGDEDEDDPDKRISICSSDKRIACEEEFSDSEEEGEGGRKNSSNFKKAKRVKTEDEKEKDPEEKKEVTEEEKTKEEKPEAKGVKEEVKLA

Histone deacetylase 3 [2] = biological target: T3, Histone deacetylase 3 (Homo sapiens, UniProt O15379); assay: Inhibition of HDAC3 (unknown origin) assessed as remaining enzyme activity at 1.25 uM by ELISA-based assay
T3 sequence (O15379 whole entry, canonical isoform): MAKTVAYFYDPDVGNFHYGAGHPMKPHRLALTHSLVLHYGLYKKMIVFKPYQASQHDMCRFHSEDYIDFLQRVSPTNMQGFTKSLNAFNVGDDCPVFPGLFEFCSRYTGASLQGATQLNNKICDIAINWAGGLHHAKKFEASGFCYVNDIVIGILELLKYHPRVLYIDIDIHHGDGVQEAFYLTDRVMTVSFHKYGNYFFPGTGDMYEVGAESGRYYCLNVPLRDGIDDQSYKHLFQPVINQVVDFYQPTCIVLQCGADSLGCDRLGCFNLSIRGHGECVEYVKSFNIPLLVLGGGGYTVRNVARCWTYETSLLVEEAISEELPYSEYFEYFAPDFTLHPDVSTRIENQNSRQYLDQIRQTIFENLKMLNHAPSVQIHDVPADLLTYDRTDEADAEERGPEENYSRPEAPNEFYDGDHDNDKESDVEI
Summary of the method: (§1)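 Isoform screen by ELISA-based HDAC activity assay against HDAC1, HDAC2, HDAC3 and HDAC6. Each analog was tested at one final concentration: 0.025, 0.125, 0.25 or 1.25 µM. Read-out is percent deacetylase activity remaining, given as the mean with standard error of at least two independent trials.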

Homo sapiens [3] = organism: Homo sapiens; assay: Inhibition of HDAC in human HeLa-S3 cells lysates assessed as remaining enzyme activity at 1.25 x 10^-6 M pre-incubated for 15 mins before HDAC-Glo I/II substrate addition and measured after 30 mins post substrate addition; format: cell-free
Homo sapiens [4] = organism: Homo sapiens; assay: Inhibition of HDAC in human HeLa-S3 cells lysates assessed as remaining enzyme activity at 1 x 10^-5 M pre-incubated for 15 mins before HDAC-Glo I/II substrate addition and measured after 30 mins post substrate addition; format: cell-free
Homo sapiens [5] = organism: Homo sapiens; assay: Inhibition of HDAC in human HeLa-S3 cells lysates assessed as remaining enzyme activity at 5 x 10^-6 M pre-incubated for 15 mins before HDAC-Glo I/II substrate addition and measured after 30 mins post substrate addition; format: cell-free
Histone deacetylase 3 [6] = biological target: T3, Histone deacetylase 3; assay: Inhibition of HDAC3 (unknown origin) assessed as remaining enzyme activity at 8 x 10^-6 M by ELISA-based assay
Homo sapiens [7] = organism: Homo sapiens; assay: Inhibition of HDAC in human HeLa-S3 cells lysates assessed as remaining enzyme activity at 2 x 10^-5 M pre-incubated for 15 mins before HDAC-Glo I/II substrate addition and measured after 30 mins post substrate addition; format: cell-free
[8] = biological target: T4, Protein deacetylase HDAC6 (Homo sapiens) (UniProt Q9UBN7); assay: Inhibition of HDAC6 (unknown origin) assessed as remaining enzyme activity at 1.25 uM by ELISA-based assay
T4 sequence (whole entry): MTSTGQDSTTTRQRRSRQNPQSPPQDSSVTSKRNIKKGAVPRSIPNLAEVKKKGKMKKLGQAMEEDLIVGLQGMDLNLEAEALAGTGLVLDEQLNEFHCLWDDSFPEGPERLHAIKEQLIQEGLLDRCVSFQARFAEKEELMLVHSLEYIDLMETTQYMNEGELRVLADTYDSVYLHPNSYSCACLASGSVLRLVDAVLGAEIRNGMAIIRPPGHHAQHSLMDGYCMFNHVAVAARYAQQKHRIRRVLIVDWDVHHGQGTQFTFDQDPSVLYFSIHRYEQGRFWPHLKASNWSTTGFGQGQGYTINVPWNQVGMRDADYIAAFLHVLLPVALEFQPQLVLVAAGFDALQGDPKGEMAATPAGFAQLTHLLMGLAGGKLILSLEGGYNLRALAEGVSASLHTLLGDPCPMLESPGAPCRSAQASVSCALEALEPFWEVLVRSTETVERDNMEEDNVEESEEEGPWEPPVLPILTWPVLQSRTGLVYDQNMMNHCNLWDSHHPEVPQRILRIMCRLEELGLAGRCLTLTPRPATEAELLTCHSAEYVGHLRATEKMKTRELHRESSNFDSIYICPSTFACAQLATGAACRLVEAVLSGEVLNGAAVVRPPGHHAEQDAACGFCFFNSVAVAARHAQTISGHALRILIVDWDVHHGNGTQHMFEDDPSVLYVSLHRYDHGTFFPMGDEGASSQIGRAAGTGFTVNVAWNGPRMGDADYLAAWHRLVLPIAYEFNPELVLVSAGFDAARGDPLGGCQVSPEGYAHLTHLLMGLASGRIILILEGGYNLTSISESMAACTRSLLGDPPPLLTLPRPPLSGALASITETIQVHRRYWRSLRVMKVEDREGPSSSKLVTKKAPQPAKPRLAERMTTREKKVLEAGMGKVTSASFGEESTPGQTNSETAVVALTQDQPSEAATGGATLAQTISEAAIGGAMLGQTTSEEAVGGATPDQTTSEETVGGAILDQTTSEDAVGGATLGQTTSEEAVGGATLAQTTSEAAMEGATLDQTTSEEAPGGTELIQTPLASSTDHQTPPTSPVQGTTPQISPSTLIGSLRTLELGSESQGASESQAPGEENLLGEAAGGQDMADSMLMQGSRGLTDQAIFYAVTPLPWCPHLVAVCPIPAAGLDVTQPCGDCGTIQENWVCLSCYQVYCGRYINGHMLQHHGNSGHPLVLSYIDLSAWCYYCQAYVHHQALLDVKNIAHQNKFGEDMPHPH
Summary of the method: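 Single-concentration isoform screen using an ELISA-based HDAC activity assay, run in parallel against HDAC1, HDAC2, HDAC3 and HDAC6. Read-out is percent deacetylase activity remaining, given as the mean of at least two independent trials with standard error.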

Histone deacetylase 2 [9] = biological target: T5, Histone deacetylase 2 (Homo sapiens, UniProt Q92769); assay: Inhibition of HDAC2 (unknown origin) assessed as remaining enzyme activity at 8 x 10^-6 M by ELISA-based assay
T5 sequence (Q92769 whole entry): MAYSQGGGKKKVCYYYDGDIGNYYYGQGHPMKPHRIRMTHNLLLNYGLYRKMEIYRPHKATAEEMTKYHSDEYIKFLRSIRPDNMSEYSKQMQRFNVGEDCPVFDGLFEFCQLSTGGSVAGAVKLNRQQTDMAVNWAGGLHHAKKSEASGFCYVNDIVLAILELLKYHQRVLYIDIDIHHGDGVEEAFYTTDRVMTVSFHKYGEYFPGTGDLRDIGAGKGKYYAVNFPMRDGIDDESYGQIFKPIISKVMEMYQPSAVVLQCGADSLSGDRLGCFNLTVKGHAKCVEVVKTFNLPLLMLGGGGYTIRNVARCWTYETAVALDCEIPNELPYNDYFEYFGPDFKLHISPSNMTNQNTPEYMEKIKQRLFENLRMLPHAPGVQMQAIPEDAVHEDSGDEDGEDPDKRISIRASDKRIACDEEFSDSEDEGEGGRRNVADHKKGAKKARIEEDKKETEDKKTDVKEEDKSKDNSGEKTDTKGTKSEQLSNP

Histone deacetylase 1 [10] = biological target: T2, Histone deacetylase 1; assay: Inhibition of HDAC1 (unknown origin) assessed as remaining enzyme activity at 1.25 uM by ELISA-based assay; summary of the method: as §1
Histone deacetylase 2 [11] = biological target: T5, Histone deacetylase 2; assay: Inhibition of HDAC2 (unknown origin) assessed as remaining enzyme activity at 1.6 x 10^-5 M by ELISA-based assay
[12] = biological target: T4, Protein deacetylase HDAC6 (Homo sapiens); assay: Inhibition of HDAC6 (unknown origin) assessed as remaining enzyme activity at 4 x 10^-7 M by ELISA-based assay
Histone deacetylase 3 [13] = biological target: T3, Histone deacetylase 3; assay: Inhibition of HDAC3 (unknown origin) assessed as remaining enzyme activity at 1.6 x 10^-5 M by ELISA-based assay
Homo sapiens [14] = organism: Homo sapiens; assay: Inhibition of HDAC in human HeLa-S3 cells lysates assessed as remaining enzyme activity at 2.5 x 10^-6 M pre-incubated for 15 mins before HDAC-Glo I/II substrate addition and measured after 30 mins post substrate addition; format: cell-free
Histone deacetylase 2 [15] = biological target: T5, Histone deacetylase 2; assay: Inhibition of HDAC2 (unknown origin) assessed as remaining enzyme activity at 1.25 uM by ELISA-based assay; summary of the method: as §1

IC50 (Histone deacetylase 8) [nM]	Activity (Histone deacetylase 1 [1]) [%]	Activity (Histone deacetylase 3 [2]) [%]	Activity (Histone deacetylase 3 [6]) [%]	Activity [8] [%]	Activity (Histone deacetylase 2 [9]) [%]	Activity (Histone deacetylase 1 [10]) [%]	Activity (Histone deacetylase 2 [11]) [%]	Activity [12] [%]	Activity (Histone deacetylase 3 [13]) [%]	Activity (Histone deacetylase 2 [15]) [%]	Compound	Activity (Homo sapiens [3]) [%]	Activity (Homo sapiens [4]) [%]	Activity (Homo sapiens [5]) [%]	Activity (Homo sapiens [7]) [%]	Activity (Homo sapiens [14]) [%]
420	22	71	27	28	21	64	14	54	12	72	CCCCCCC(CCCC(=O)NO)CCC(=O)Nc1ccccc1 (centres undefined)	92	35	58	15	83
430	–	–	–	–	–	–	–	48	–	–	CCCCC(CCCC(=O)NO)CCC(=O)Nc1ccccc1 (centres undefined)	–	–	–	–	–
380	27	74	43	17	30	69	19	43	23	74	O=C(CCCC(CCC(=O)Nc1ccccc1)Cc1ccccc1)NO (centres undefined)	93	33	56	17	78
